# Experimental data as given in ChEMBL document CHEMBL3272112, “Cycloalkanones. 8. Hypocholesterolemic activity of long-chain ketones related to pentadecanone” (J Med Chem, 1976).
# Assays:
# [1] = organism: Rattus norvegicus; experiment: Disruption of rat liver cell membrane assessed as unlysed cells at 5 mg per gram of tissue measured at 2 hrs (reference value: 77 +/- 8%); type: functional
# Outline: (§1)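 Rat liver 10% homogenate in 0.25 M sucrose + 0.001 M EDTA, pH 7.2, incubated at 37°C with Hanke's buffer pH 7.2 and drug suspended in 1% CMC (dose as mg drug per g wet liver); turbidity read as absorbance at 660 nm over 0–4 hr, falling absorbance taken as lysis; expressed as % unlysed cells; vehicle 1% CMC control.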
# [2] = organism: Rattus norvegicus; experiment: Disruption of rat liver cell membrane assessed as unlysed cells at 10 mg per gram of tissue measured at 2 hrs (reference value: 77 +/- 8%); type: functional; outline: as §1
# [3] = test system: Rattus norvegicus; experiment: Hypocholesterolemic activity in Sprague-Dawley rat assessed as serum cholesterol level at 50 mg/kg/day, po administered via intubation measured on day 10 by Liebermann-Burchard method relative to control; type: functional
# Outline: (§2)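 Male Sprague-Dawley rats given compound homogenized in 1% CMC once daily at 11:00 a.m. by oral intubation needle (0.2 cc), doses calculated on weekly body weights; tail-vein blood drawn 24 h after last dose; nonhemolyzed serum (30 μ) assayed by modified Liebermann-Burchard method; N = 8; % of control, mean ± SD; Student's t test.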
# [4] = test system: Rattus norvegicus; experiment: Hypocholesterolemic activity in Sprague-Dawley rat assessed as serum cholesterol level at 20 mg/kg/day, po administered via intubation measured on day 10 by Liebermann-Burchard method relative to control; type: functional; outline: as §2
# [5] = organism: Rattus norvegicus; experiment: Disruption of rat liver cell membrane assessed as unlysed cells at 25 mg per gram of tissue measured at 4 hrs (reference value: 17 +/- 4%); type: functional; outline: as §1
# [6] = test system: Rattus norvegicus; experiment: Toxicity in Sprague-Dawley rat assessed as increase in testes weight at 10 mg/kg/day administered for 16 days measured on day 16 post last dose relative to total body weight (reference value: 1.09 +/- 0.01%); type: organism-based, Testis; conditions: in vivo, 384 h
# [7] = test system: Rattus norvegicus; experiment: Toxicity in Sprague-Dawley rat assessed as food intake at 20 mg/kg/day measured after 1 week (reference value: 20.9 +/- 4.9 g/day); type: organism-based; conditions: in vivo, 168 h
# [8] = test system: Rattus norvegicus; experiment: Toxicity in Sprague-Dawley rat assessed as food intake at 1 mg/kg/day measured after 2 weeks (reference value: 24.8 +/- 1.1 g/day); type: organism-based; conditions: in vivo, 336 h
# [9] = test system: Rattus norvegicus; experiment: Hypocholesterolemic activity in Sprague-Dawley rat assessed as serum cholesterol level at 10 mg/kg/day, po administered via intubation measured on day 16 by Liebermann-Burchard method relative to control; type: functional; outline: as §2
# [10] = organism: Rattus norvegicus; experiment: Disruption of rat liver cell membrane assessed as unlysed cells at 10 mg per gram of tissue measured at 30 mins (reference value: 93 +/- 7%); type: functional; outline: as §1
# [11] = organism: Rattus norvegicus; experiment: Disruption of rat liver cell membrane assessed as unlysed cells at 25 mg per gram of tissue measured at 1 hr (reference value: 90 +/- 4%); type: functional; outline: as §1
# [12] = test system: Rattus norvegicus; experiment: Toxicity in Sprague-Dawley rat assessed as food intake at 5 mg/kg/day measured after 1 week (reference value: 20.9 +/- 4.9 g/day); type: organism-based; conditions: in vivo, 168 h
# [13] = organism: Rattus norvegicus; experiment: Disruption of rat liver lysosomal membrane assessed as free acid phosphatase activity at 10 mg per gram of tissue measured after 1 hr (reference value: 100 +/- 16%); type: functional, tissue-based
# Outline: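 10% rat liver homogenate incubated with Hanke's buffer pH 7.2 and drug suspension in 1% CMC in a shaker at 37°C; aliquot removed after 1 hr and percent free (unbound) acid phosphatase activity determined as an index of lysosomal membrane rupture.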
# [14] = test system: Rattus norvegicus; experiment: Toxicity in Sprague-Dawley rat assessed as effect on protein level in liver at 10 mg/kg/day measured after 16 days (reference value: 100 +/- 5%); type: organism-based; conditions: in vivo, 384 h
# [15] = test system: Rattus norvegicus; experiment: Toxicity in Sprague-Dawley rat assessed as effect on glycogen level in liver at 10 mg/kg/day measured after 16 days (reference value: 100 +/- 26%); type: organism-based; conditions: in vivo, 384 h
# [16] = test system: Rattus norvegicus; experiment: Hypocholesterolemic activity in Sprague-Dawley rat assessed as serum cholesterol level at 10 mg/kg/day, po administered via intubation measured on day 10 by Liebermann-Burchard method relative to control; type: functional; outline: as §2
# [17] = organism: Rattus norvegicus; experiment: Disruption of rat liver cell membrane assessed as unlysed cells at 10 mg per gram of tissue measured at 4 hrs (reference value: 17 +/- 4%); type: functional; outline: as §1
# [18] = test system: Rattus norvegicus; experiment: Hypocholesterolemic activity in Sprague-Dawley rat assessed as serum cholesterol level at 1 mg/kg/day, po administered via intubation measured on day 10 by Liebermann-Burchard method relative to control; type: functional; outline: as §2
# [19] = test system: Rattus norvegicus; experiment: Toxicity in Sprague-Dawley rat assessed as increase in body weight at 5 mg/kg/day administered for 16 days measured on day 16 post last dose (reference value: 195 +/- 16%); type: organism-based; conditions: in vivo, 384 h
# [20] = test system: Rattus norvegicus; experiment: Toxicity in Sprague-Dawley rat assessed as change in kidney weight at 10 mg/kg/day administered for 16 days measured on day 16 post last dose relative to total body weight (reference value: 0.91 +/- 0.10%); type: organism-based; conditions: in vivo, 384 h
# [21] = test system: Rattus norvegicus; experiment: Toxicity in Sprague-Dawley rat assessed as change in heart weight at 10 mg/kg/day administered for 16 days measured on day 16 post last dose relative to total body weight (reference value: 0.39 +/- 0.04%); type: organism-based; conditions: in vivo, 384 h
# [22] = test system: Rattus norvegicus; experiment: Toxicity in Sprague-Dawley rat assessed as effect on RNA level in liver at 10 mg/kg/day measured after 16 days (reference value: 100 +/- 6%); type: organism-based; conditions: in vivo, 384 h
# [23] = organism: Rattus norvegicus; experiment: Disruption of rat liver cell membrane assessed as unlysed cells at 10 mg per gram of tissue measured at 1 hr (reference value: 90 +/- 4%); type: functional; outline: as §1
# [24] = test system: Rattus norvegicus; experiment: Toxicity in Sprague-Dawley rat assessed as atrophy of testis at 10 mg/kg/day administered for 16 days measured on day 16 post last dose; type: organism-based; conditions: in vivo, 384 h
# [25] = test system: Rattus norvegicus; experiment: Hypocholesterolemic activity in Sprague-Dawley rat assessed as serum cholesterol level at 10 mg/kg/day, po administered via intubation measured on day 4 by Liebermann-Burchard method relative to control; type: functional; outline: as §2
# [26] = test system: Rattus norvegicus; experiment: Effect on serum triglyceride level in Sprague-Dawley rat at 10 mg/kg/day measured on day 16 (reference value: 100 +/- 21%); type: functional
# [27] = test system: Rattus norvegicus; experiment: Hypocholesterolemic activity in Sprague-Dawley rat assessed as serum cholesterol level at 50 mg/kg/day, po administered via intubation measured on day 4 by Liebermann-Burchard method relative to control; type: functional; outline: as §2
# [28] = test system: Rattus norvegicus; experiment: Hypocholesterolemic activity in Sprague-Dawley rat assessed as serum cholesterol level at 1 mg/kg/day, po administered via intubation measured on day 16 by Liebermann-Burchard method relative to control; type: functional; outline: as §2
# [29] = test system: Rattus norvegicus; experiment: Toxicity in Sprague-Dawley rat assessed as atrophy of vesicular gland at 10 mg/kg/day administered for 16 days measured on day 16 post last dose; type: organism-based; conditions: in vivo, 384 h
# [30] = test system: Rattus norvegicus; experiment: Effect on serum triglyceride level in Sprague-Dawley rat at 20 mg/kg/day measured on day 14 (reference value: 100 +/- 21%); type: functional
# [31] = organism: Rattus norvegicus; experiment: Disruption of rat liver cell membrane assessed as unlysed cells at 5 mg per gram of tissue measured at 1 hr (reference value: 90 +/- 4%); type: functional; outline: as §1
# [32] = test system: Rattus norvegicus; experiment: Toxicity in Sprague-Dawley rat assessed as atrophy of vas deferens at 10 mg/kg/day administered for 16 days measured on day 16 post last dose; type: organism-based; conditions: in vivo, 384 h
# [33] = organism: Rattus norvegicus; experiment: Disruption of rat liver cell membrane assessed as unlysed cells at 5 mg per gram of tissue measured at 30 mins (reference value: 93 +/- 7%); type: functional; outline: as §1
compound,measurement,setting,value
CCCCCCCCCCCCCCC(C)=O,Activity,[1],83%
same,Activity,[2],77%
same,Activity,[3],74%
same,Activity,[4],76%
same,Activity,[5],18%
same,Activity,[6],1.13%
same,Activity,[7],21.4 g/day
same,Activity,[8],26.6 g/day
same,Activity,[9],58%
same,Activity,[10],95%
same,Activity,[11],92%
same,Activity,[12],21.8 g/day
same,Activity,[13],89%
same,Activity,[14],107%
same,Activity,[15],105%
same,Activity,[16],72%
same,Activity,[17],19%
same,Activity,[18],80%
same,Activity,[19],244%
same,Activity,[20],0.86%
same,Activity,[21],0.39%
same,Activity,[22],111%
same,Activity,[23],92%
same,Activity,[24],Non-toxic
same,Activity,[25],79%
same,Activity,[26],120%
same,Activity,[27],75%
same,Activity,[28],71%
same,Activity,[29],Non-toxic
same,Activity,[30],101%
same,Activity,[31],91%
same,Activity,[32],Non-toxic
same,Activity,[33],93%
